# According to ChEMBL document CHEMBL1143164, “Synthesis and structure-activity relationships of ring-opened 17-hydroxywortmannins: potent phosphoinositide 3-kinase inhibitors with improved properties and anticancer efficacy” (J Med Chem, 2008):
# Activity calls are given as the source filed them. The rule behind the calls is not given here.
# What was measured:
# [1] = molecular target: T1, Phosphatidylinositol 4,5-bisphosphate 3-kinase catalytic subunit alpha isoform (Homo sapiens, UniProt P42336); experiment: Inhibition of PI3K expressed in Escherichia coli by microtiter plate-based fluorescence polarization assay
# Procedure, shortened: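 Fluorescence polarization assay of PI3K activity with PIP2 substrate. Reactions contained 20 mM Hepes pH 7.5, 2 mM MgCl2, 0.05% CHAPS, 0.01% βME, 20 µM PIP2 and 25 µM ATP, and ran 15–30 min at room temperature. They were stopped with buffer holding 10 nM TAMRA-labeled probe and 40 nM GST-GRP1 (E. coli-expressed detector), then incubated 1–2 h before FP readout.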
# [2] = Chemical stability at pH 7.4; assay type: physicochemical; conditions: buffer, read-out: Stability
# Procedure, shortened: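 Compound was incubated with the dipeptide lysine-phenylalanine at pH 7.4. Half-life of amine adduct formation was measured.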
# [3] = molecular target: Serine/threonine-protein kinase mTOR (Homo sapiens, UniProt P42345); experiment: Inhibition of mTOR
# [4] = tested on: LNCaP; experiment: Growth inhibition of human LNCap cells; assay type: functional, cell-based
# [5] = molecular target: Vascular endothelial growth factor receptor 2 (Homo sapiens, UniProt P35968); experiment: Inhibition of KDR
# [6] = Inhibition of IGFR
# [7] = Aqueous solubility of the compound; assay type: physicochemical
# [8] = Half life in mouse at 5 mg/kg, iv; assay type: ADME, organism-based; parameters: dose 5 mg/kg, route intravenous; conditions: in vivo
# Procedure, shortened: (§1)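 Nude mice received a single intravenous bolus of 5 mg/kg. Plasma levels of parent and the 11-deacetylated metabolite were followed over time to derive clearance, volume of distribution and half-life.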
# [9] = molecular target: MAP kinase-activated protein kinase 2 (Homo sapiens, UniProt P49137); experiment: Inhibition of MK2
# [10] = Clearance in mouse at 5 mg/kg, iv; assay type: ADME, organism-based; parameters: dose 5 mg/kg, route intravenous; conditions: in vivo; procedure, shortened: as §1
# [11] = molecular target: Dual specificity mitogen-activated protein kinase kinase 1 (Homo sapiens, UniProt Q02750); experiment: Inhibition of MEK1
# [12] = molecular target: Mitogen-activated protein kinase kinase kinase 8 (Homo sapiens, UniProt P41279); experiment: Inhibition of Tpl2
# [13] = Antitumor activity against human U87MG cells xenografted mouse administered intravenously once a week for two weeks; assay type: functional, U-87MG ATCC; conditions: U-87 MG, iv, 336 h, read-out: MED
# Procedure, shortened: (§2)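 Nude mice bearing U87MG glioma xenografts; compound in PBS given intravenously on the stated schedule for 2 weeks. Tumor growth was monitored twice a week, and tumor volume was determined by a previously described method. Efficacy was expressed as minimum efficacious dose.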
# [14] = molecular target: Cyclin-dependent kinase 4 (Homo sapiens, UniProt P11802); experiment: Inhibition of CDK4
# [15] = Volume of distribution in mouse at 5 mg/kg, iv; assay type: ADME, organism-based; parameters: dose 5 mg/kg, route intravenous; conditions: in vivo, read-out: Vdss; procedure, shortened: as §1
# [16] = molecular target: Phosphatidylinositol 4,5-bisphosphate 3-kinase catalytic subunit gamma isoform (Homo sapiens, UniProt P48736); experiment: Inhibition of PI3Kgamma
# Procedure, shortened: (§3)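 Fluorescence polarization assay using purchased PI3K enzyme. It was stopped with TAMRA-labeled probe (10 nM) plus GST-GRP1 (40 nM), incubated 1–2 h, and FP was read.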
# [17] = molecular target: Phosphatidylinositol 4,5-bisphosphate 3-kinase catalytic subunit beta isoform (Homo sapiens, UniProt P42338); experiment: Inhibition of PI3Kbeta; procedure, shortened: as §3
# [18] = molecular target: Ribosomal protein S6 kinase beta-1 (Homo sapiens, UniProt P23443); experiment: Inhibition of S6K1
# [19] = Antitumor activity against human U87MG cells xenografted mouse administered intravenously twice a week for two weeks; assay type: functional, U-87MG ATCC; conditions: U-87 MG, iv, 336 h, read-out: MED; procedure, shortened: as §2
# [20] = molecular target: T1, Phosphatidylinositol 4,5-bisphosphate 3-kinase catalytic subunit alpha isoform; experiment: Inhibition of PI3K mediated AKT phosphorylation in PTEN negative human U87MG cells at 30 ng/ml; assay type: cell-based; conditions: U-87MG ATCC
# Procedure, shortened: (§4)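 PTEN-negative U87MG cells were plated in six-well plates for 24 h, then treated in growth medium for 6 h against a DMSO control. PI3K pathway phosphorylation was then assessed.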
# [21] = molecular target: Tyrosine-protein kinase Lyn (Homo sapiens, UniProt P07948); experiment: Inhibition of LYN
# [22] = molecular target: T1, Phosphatidylinositol 4,5-bisphosphate 3-kinase catalytic subunit alpha isoform; experiment: Inhibition of PI3K mediated S6K phosphorylation in PTEN negative human U87MG cells at 30 ng/ml; assay type: cell-based; conditions: U-87MG ATCC; procedure, shortened: as §4
# [23] = molecular target: T2, Phosphatidylinositol 4,5-bisphosphate 3-kinase catalytic subunit delta isoform (Homo sapiens, UniProt O00329); experiment: Inhibition of PI3Kdelta; procedure, shortened: as §3
# T2 sequence (O00329 whole entry): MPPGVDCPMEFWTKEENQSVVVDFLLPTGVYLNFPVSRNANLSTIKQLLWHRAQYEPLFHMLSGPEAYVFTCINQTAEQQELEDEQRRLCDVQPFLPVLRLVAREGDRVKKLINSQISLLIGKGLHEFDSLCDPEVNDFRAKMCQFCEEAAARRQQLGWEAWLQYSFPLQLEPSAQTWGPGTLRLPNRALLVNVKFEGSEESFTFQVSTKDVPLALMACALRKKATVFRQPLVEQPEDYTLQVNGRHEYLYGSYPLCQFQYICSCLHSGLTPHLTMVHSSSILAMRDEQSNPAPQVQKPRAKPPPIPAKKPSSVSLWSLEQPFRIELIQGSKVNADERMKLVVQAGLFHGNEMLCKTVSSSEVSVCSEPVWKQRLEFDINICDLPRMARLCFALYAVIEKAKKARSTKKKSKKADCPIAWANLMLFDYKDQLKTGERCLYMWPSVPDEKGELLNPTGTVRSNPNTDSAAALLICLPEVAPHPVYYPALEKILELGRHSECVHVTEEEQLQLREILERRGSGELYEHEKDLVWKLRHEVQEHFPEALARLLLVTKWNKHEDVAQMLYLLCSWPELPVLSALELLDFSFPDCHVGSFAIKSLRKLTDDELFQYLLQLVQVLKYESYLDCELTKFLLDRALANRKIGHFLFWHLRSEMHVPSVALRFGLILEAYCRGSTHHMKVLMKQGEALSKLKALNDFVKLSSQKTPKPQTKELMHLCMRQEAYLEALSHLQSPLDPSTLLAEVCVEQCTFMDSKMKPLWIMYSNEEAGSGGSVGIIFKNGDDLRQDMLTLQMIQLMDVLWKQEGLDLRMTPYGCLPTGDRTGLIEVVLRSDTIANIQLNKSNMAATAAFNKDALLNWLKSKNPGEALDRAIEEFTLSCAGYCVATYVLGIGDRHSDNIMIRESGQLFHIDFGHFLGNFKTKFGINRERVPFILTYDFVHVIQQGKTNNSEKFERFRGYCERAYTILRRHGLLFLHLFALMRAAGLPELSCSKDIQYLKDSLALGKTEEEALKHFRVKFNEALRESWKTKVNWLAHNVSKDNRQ
# [24] = molecular target: T3, Inhibitor of nuclear factor kappa-B kinase subunit beta (Homo sapiens, UniProt O14920); experiment: Inhibition of IKK-beta
# T3 sequence (O14920 whole entry): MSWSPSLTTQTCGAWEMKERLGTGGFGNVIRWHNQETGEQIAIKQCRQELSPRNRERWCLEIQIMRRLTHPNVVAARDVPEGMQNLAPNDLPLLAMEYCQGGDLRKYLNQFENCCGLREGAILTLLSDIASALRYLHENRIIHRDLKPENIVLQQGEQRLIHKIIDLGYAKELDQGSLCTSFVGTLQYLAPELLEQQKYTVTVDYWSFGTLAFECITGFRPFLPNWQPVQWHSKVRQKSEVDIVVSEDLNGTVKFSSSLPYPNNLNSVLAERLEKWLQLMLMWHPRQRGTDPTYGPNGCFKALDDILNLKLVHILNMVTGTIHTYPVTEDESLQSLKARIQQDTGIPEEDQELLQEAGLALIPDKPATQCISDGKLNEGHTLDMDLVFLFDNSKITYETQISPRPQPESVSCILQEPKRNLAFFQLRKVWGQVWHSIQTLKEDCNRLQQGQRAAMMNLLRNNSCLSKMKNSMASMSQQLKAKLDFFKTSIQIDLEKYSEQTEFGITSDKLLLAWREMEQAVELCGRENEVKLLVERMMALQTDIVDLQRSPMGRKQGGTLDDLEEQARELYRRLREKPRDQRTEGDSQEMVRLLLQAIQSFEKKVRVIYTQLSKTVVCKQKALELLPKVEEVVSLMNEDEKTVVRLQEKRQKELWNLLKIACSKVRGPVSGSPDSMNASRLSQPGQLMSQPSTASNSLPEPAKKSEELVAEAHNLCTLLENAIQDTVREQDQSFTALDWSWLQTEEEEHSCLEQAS
# [25] = Inhibition of GSK3
# [26] = molecular target: RAC-alpha serine/threonine-protein kinase (Homo sapiens, UniProt P31749); experiment: Inhibition of AKT1
# [27] = Antitumor activity against human U87MG cells xenografted mouse administered intravenously thrice a week for two weeks; assay type: functional, U-87MG ATCC; conditions: U-87 MG, iv, 336 h, read-out: MED
# Procedure, shortened: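 Nude mice bearing U87MG glioma xenografts; dosed iv in PBS at the stated doses and schedules for 2 weeks. Tumor growth was monitored twice weekly, and tumor volume was determined by a previously described method.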
# [28] = molecular target: Tyrosine-protein kinase BTK (Homo sapiens, UniProt Q06187); experiment: Inhibition of BTK
# T1 sequence (P42336 whole entry, canonical isoform): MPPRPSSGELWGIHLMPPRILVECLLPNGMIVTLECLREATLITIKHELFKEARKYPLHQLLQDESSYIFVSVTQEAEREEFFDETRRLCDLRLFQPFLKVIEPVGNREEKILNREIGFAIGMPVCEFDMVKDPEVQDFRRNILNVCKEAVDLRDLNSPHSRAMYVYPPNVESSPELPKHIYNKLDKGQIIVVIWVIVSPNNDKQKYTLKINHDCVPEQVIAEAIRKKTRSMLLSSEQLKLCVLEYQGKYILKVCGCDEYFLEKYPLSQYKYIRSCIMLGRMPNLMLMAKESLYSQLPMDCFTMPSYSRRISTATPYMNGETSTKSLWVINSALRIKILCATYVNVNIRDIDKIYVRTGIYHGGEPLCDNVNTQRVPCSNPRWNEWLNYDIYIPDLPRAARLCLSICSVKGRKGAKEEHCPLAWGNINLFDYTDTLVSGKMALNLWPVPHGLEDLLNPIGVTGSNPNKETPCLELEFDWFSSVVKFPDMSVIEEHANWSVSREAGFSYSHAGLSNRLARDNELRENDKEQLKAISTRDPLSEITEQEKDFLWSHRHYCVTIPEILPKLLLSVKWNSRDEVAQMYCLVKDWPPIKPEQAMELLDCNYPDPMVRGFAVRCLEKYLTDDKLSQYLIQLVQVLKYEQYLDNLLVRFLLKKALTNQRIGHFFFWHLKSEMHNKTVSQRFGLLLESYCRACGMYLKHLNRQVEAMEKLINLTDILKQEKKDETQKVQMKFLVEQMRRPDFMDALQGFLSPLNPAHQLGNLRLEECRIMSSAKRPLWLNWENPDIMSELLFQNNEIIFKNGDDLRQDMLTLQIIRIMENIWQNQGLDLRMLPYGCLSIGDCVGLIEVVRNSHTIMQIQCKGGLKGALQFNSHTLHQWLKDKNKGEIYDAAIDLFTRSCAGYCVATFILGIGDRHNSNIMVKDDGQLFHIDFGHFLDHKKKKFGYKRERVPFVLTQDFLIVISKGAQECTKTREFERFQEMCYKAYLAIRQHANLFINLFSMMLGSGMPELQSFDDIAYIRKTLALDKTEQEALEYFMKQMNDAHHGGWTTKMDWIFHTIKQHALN
# Dual specificity mitogen-activated protein kinase kinase 1, sequence (Q02750 whole entry): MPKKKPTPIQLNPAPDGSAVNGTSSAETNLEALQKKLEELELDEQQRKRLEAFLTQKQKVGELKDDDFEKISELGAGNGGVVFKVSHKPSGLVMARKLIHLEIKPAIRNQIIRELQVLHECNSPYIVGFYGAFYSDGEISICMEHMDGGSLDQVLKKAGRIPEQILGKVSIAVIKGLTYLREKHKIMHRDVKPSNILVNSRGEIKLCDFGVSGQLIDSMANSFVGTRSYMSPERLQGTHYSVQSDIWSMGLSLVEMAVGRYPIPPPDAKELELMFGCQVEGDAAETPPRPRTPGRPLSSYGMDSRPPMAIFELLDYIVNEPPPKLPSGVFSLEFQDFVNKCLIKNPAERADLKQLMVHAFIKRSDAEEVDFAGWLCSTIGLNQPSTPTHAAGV
# Tyrosine-protein kinase Lyn, sequence (P07948 whole entry, canonical isoform): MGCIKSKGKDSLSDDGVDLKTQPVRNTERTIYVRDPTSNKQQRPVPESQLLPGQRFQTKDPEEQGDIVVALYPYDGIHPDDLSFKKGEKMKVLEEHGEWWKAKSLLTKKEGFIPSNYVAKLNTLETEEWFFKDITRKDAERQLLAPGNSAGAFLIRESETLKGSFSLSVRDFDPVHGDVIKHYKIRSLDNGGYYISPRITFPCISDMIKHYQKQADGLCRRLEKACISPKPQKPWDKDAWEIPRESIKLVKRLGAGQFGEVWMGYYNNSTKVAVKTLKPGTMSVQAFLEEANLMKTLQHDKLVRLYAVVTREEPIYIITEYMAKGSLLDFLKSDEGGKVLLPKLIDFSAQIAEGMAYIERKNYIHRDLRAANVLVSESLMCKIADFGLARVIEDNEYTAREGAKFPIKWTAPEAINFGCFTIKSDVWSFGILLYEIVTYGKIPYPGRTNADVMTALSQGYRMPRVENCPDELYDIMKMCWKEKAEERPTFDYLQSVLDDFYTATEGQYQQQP
# Ribosomal protein S6 kinase beta-1, sequence (P23443 whole entry): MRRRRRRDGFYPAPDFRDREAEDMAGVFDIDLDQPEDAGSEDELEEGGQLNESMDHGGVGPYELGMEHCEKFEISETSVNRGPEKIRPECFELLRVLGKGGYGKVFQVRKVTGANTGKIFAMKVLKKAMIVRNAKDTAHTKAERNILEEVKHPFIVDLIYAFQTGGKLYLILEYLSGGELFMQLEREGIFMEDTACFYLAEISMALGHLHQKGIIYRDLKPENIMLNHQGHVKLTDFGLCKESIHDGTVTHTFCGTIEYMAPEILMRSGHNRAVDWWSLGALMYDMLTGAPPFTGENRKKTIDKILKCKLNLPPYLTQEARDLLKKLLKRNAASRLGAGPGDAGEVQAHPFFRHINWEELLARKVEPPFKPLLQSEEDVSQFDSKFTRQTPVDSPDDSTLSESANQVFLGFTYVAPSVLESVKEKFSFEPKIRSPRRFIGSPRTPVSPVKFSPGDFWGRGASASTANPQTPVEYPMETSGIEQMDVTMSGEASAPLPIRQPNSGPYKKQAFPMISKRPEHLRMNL
# MAP kinase-activated protein kinase 2, sequence (P49137 whole entry): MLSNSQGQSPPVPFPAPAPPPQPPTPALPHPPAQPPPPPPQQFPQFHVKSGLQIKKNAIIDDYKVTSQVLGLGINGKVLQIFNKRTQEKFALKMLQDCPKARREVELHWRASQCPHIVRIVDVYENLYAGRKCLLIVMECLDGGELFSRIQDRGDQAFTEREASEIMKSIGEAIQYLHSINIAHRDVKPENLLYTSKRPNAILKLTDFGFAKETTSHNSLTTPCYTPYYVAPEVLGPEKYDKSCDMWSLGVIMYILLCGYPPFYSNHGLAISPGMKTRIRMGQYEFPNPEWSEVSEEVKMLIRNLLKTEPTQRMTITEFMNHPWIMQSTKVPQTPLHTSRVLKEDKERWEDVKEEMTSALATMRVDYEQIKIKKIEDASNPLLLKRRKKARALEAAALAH
# Mitogen-activated protein kinase kinase kinase 8, sequence (P41279 whole entry): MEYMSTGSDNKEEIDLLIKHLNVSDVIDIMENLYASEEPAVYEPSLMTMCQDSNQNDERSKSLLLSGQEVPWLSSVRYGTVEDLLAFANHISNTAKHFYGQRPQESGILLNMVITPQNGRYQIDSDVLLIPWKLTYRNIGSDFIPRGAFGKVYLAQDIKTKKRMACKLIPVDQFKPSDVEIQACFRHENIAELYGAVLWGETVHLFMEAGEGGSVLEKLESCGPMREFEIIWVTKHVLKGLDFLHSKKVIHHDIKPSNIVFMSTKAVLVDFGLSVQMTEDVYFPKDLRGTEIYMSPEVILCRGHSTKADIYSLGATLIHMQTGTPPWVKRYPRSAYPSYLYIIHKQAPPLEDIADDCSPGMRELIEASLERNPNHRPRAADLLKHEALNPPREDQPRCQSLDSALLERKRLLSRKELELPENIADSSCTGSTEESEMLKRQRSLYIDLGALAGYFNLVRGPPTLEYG
# Vascular endothelial growth factor receptor 2, sequence (P35968 whole entry): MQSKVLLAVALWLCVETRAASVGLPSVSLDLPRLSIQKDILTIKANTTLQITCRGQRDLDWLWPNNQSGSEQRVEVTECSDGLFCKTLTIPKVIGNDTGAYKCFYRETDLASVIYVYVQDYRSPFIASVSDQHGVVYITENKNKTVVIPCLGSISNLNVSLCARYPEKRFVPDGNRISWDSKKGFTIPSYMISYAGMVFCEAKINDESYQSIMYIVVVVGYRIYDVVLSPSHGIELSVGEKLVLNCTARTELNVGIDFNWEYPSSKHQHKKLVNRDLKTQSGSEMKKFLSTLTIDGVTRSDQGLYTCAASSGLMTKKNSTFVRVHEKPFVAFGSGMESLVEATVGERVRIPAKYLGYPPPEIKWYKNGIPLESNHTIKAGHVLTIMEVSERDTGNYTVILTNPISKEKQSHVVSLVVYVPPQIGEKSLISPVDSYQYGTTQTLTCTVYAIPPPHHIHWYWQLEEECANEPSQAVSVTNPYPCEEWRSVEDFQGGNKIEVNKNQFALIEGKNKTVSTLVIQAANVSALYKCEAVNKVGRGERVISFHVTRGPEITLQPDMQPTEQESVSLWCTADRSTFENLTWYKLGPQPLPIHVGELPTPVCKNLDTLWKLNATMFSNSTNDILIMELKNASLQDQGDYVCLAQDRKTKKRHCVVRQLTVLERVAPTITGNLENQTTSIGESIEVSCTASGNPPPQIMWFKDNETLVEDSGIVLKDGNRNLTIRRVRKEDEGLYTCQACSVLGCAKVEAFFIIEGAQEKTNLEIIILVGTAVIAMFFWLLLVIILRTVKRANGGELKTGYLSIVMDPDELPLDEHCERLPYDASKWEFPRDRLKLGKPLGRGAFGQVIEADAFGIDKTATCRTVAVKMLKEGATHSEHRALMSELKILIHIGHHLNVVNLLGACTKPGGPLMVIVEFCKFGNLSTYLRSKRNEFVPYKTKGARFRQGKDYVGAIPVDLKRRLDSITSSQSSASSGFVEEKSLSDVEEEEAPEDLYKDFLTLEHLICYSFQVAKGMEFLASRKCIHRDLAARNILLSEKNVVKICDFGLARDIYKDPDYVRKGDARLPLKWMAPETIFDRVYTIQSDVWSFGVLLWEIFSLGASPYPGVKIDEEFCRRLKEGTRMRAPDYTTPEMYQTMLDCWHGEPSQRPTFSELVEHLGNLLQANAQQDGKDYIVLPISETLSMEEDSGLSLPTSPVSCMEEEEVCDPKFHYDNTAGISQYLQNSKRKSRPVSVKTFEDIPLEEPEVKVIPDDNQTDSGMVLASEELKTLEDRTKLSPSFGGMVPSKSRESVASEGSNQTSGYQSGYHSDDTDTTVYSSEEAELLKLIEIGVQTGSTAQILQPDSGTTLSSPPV
# Cyclin-dependent kinase 4, sequence (P11802 whole entry): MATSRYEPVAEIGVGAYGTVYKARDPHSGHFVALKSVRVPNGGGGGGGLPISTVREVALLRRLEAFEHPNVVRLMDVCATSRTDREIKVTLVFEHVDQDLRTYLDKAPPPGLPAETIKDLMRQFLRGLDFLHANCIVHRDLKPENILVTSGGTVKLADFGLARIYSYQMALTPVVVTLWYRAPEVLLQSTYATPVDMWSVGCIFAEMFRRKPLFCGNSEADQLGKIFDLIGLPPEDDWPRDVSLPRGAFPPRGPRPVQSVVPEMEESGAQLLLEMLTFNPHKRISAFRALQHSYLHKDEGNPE
Structure (SMILES),IC50 [1] [µM],half-life [2] [min],IC50 [3] [µM],IC50 [4] [µM],IC50 [5] [µM],IC50 [6] [µM],half-life [8] [min],IC50 [9] [µM],IC50 [11] [µM],IC50 [12] [µM],minimal effective dose [13] [mg/kg],IC50 [14] [µM],IC50 [18] [µM],minimal effective dose [19] [mg/kg],IC50 [21] [µM],IC50 [24] [µM],IC50 [25] [µM],IC50 [26] [µM],also measured
CCN(/C=C1/C(=O)O[C@H](COC)[C@@]2(C)C1=C(O)C(=O)C1=C2[C@H](OC(C)=O)C[C@]2(C)[C@@H](O)CC[C@@H]12)CC,0.382,57,14,0.16,,,,,,,,,,,,,,,
COC[C@H]1OC(=O)/C(=C/N(C)CCCN(C)C)C2=C(O)C(=O)C3=C([C@H](OC(C)=O)C[C@]4(C)[C@@H](O)CC[C@@H]34)[C@]21C,0.064,,2.92,0.389,> 10,> 10,30,> 200,> 10,> 40,2.5,> 50,> 30,< 1.25,> 30,> 10,> 10,> 30,solubility [7]: > 10000 µg/mL; clearance [10]: 50 mL/min/kg; Vd [15]: 0.7 L/kg; IC50 [16]: 8 µM; IC50 [17]: 0.013 µM; Activity [20]: Active; Activity [22]: Active; IC50 [23]: 0.011 µM
COC[C@H]1OC(=O)/C(=C/N(CCO)C(C)(C)C)C2=C(O)C(=O)C3=C([C@H](OC(C)=O)C[C@]4(C)[C@@H](O)CC[C@@H]34)[C@]21C,1.11,,28.6,0.128,> 10,> 10,,> 200,> 10,> 40,15,> 50,> 30,7.5,> 30,> 10,> 10,> 30,minimal effective dose [27]: 5 mg/kg; IC50 [28]: > 10 µM
COC[C@H]1OC(=O)c2coc3c2[C@@]1(C)C1=C(C3=O)[C@@H]2CC[C@H](O)[C@@]2(C)C[C@H]1OC(C)=O,0.0027,4,0.193,1.46,,,4,,,,,,,,,,,,
